This passage reports IC50, Activity and ΔTm results from ChEMBL document CHEMBL4706717, “Covalent Occlusion of the RORγt Ligand Binding Pocket Allows Unambiguous Targeting of an Allosteric Site” (ACS Med Chem Lett, 2021).

Calls of active or inactive are those of the source. The rule behind the calls is not given here.

The target in experiment [1] is T1, Nuclear receptor ROR-gamma (Homo sapiens, UniProt P51449).
T1 sequence (P51449 whole entry): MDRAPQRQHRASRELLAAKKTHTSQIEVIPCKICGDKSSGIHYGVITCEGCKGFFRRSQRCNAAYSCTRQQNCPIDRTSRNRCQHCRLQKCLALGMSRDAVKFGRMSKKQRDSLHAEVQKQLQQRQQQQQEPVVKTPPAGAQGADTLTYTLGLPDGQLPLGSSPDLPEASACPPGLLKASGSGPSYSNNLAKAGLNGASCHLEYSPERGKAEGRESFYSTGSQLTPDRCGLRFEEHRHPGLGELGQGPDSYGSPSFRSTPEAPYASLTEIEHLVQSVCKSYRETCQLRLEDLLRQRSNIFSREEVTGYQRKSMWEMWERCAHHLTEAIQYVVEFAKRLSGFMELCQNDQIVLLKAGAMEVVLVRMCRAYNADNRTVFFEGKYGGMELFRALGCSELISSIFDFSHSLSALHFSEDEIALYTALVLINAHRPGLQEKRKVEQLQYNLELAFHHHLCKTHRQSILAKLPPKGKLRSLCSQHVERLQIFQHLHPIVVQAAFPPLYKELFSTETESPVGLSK
Put plainly: Orthosteric inverse agonist activity at recombinant human N-terminal His6-tagged RORgammat ligand binding domain (265 to 518 residues) expressed in Escherichia coli BL21 (DE3) assessed as reduction in coactivator, N-terminal biotinylated SRC-1 box2 peptide recruitment incubated for 60 mins by TR-FRET assay. In general terms: TR-FRET usually uses a lanthanide donor and a delayed reading to cut background.

For experiment [2], the species on record is Homo sapiens. Description: Binding affinity to recombinant human N-terminal His6-tagged RORgammat ligand binding domain (265 to 507 residues) Cys320Ala mutant expressed in Escherichia coli BL21 (DE3) incubated for overnight by Q-TOF-MS analysis. In a few lines:
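Ligation of His6-RORγt LBD (residues 265-507, used for mutagenesis work) at 20 μM with 5-10 eq probe in 50 mM TRIS (pH 5.3-5.8), 50 mM NaCl, 5 mM CHAPS, 0.1% BSA, continuous mixing overnight at 4°C or RT; LC-MS Q-TOF, deconvoluted spectra; percent ligation from ratio of mass peaks.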

Experiment [3] addresses T2, Peroxisome proliferator-activated receptor gamma (Homo sapiens) (UniProt P37231).
T2 sequence (whole entry): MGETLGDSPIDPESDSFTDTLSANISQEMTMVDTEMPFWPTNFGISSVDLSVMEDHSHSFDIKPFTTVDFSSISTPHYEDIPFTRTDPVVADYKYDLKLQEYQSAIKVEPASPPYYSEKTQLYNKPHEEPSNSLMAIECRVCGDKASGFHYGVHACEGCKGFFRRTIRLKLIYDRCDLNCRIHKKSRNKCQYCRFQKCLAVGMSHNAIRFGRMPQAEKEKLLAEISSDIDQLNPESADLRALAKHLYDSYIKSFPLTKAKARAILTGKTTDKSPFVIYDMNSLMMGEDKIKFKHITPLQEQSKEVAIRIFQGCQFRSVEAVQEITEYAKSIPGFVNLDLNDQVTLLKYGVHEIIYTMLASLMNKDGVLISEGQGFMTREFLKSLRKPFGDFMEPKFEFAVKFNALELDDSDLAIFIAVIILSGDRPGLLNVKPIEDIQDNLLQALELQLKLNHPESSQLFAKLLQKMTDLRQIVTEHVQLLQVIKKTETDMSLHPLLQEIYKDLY
Put plainly: Binding affinity to PPARgamma (unknown origin).

For experiment [4], the target named is T3, Nuclear receptor ROR-gamma (Homo sapiens) (UniProt P51449).
T3 sequence (whole entry): T1 sequence (P51449 whole entry)
The conditions noted are these: filed as inverse agonist, dose 10.0 µM.

Experiment [5] concerns the target T3, Nuclear receptor ROR-gamma (Homo sapiens). Put plainly: Orthosteric agonist activity at 2-chloro-5-nitro-N-(2-(trifluoromethyl)phenyl)benzamide-ligated recombinant human N-terminal His6-tagged RORgammat ligand binding domain (265 to 518 residues) expressed in Escherichia coli BL21 (DE3) assessed as increase in coactivator, N-terminal biotinylated SRC-1 box2 peptide recruitment in presence of 2-chloro-5-nitro-N-(2-(trifluoromethyl)phenyl)benzamide incubated for 60 mins by TR-FRET assay. In a few lines:
(§1)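 Dose response: probe and His6-RORγt LBD (265-518, 20 μM) co-titrated (1.4x series, top 10 eq, 200 μM) in pH 5.8 TRIS/NaCl/CHAPS/BSA buffer overnight (4°C or RT per compound). Then 100 nM LBD, 100 nM biotin-SRC-1 box2, Tb anti-His, d2-streptavidin in HEPES pH 7.5, 150 mM NaCl, 5 mM DTT, 0.1% BSA, 0.1 mM CHAPS, 1% DMSO; top probe 1 μM; 60 min RT; 665/620 nm ratio; four-parameter fit; triplicate, ≥2 experiments.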

For experiment [6] the target is unchanged. Description: Orthosteric agonist activity at 2-chloro-N-(2,6-dimethylphenyl)-5-nitrobenzamide-ligated recombinant human N-terminal His6-tagged RORgammat ligand binding domain (265 to 518 residues) expressed in Escherichia coli BL21 (DE3) assessed as increase in coactivator, N-terminal biotinylated SRC-1 box2 peptide recruitment in presence of 2-chloro-N-(2,6-dimethylphenyl)-5-nitrobenzamide incubated for 60 mins by TR-FRET assay. Summed up: as §1

The target is the same in experiment [7]. Put plainly: Orthosteric agonist activity at 2-chloro-5-nitro-N-o-tolylbenzamide-ligated recombinant human N-terminal His6-tagged RORgammat ligand binding domain (265 to 518 residues) expressed in Escherichia coli BL21 (DE3) assessed as increase in coactivator, N-terminal biotinylated SRC-1 box2 peptide recruitment in presence of 2-chloro-5-nitro-N-o-tolylbenzamide incubated for 60 mins by TR-FRET assay. Summed up:
as §1

Experiment [8] has the same target. Put plainly: Orthosteric agonist activity at GW9662-ligated recombinant human N-terminal His6-tagged RORgammat ligand binding domain (265 to 518 residues) expressed in Escherichia coli BL21 (DE3) assessed as increase in coactivator, N-terminal biotinylated SRC-1 box2 peptide recruitment in presence of GW9662 incubated for 60 mins by TR-FRET assay. In a few lines:
as §1

The target is the same in experiment [9]. The conditions noted are these: filed as inverse agonist, dose 10.0 µM. The source holds these as a separate data set.

In the case of `O=C(Nc1ccccc1)c1cc([N+](=O)[O-])ccc1Cl`, the IC50 in [1] was determined as 86 nM. The result in [2] was inactive.

As to `Cc1ccccc1NC(=O)c1cc([N+](=O)[O-])ccc1Cl`, the half-maximal inhibitory concentration (IC50) in [1] is 77 nM. Besides, in [3], the outcome was Active.

Take `O=C(O)c1ccc(NCc2c(-c3c(Cl)cccc3C(F)(F)F)noc2-c2cc[nH]c2)cc1`: the ΔTm in experiment [4] turned out to be 2.1 °C.

As to `O=C(NCc1ccccc1)c1cc([N+](=O)[O-])ccc1Cl`, in experiment [3], the outcome was Active.

Take `Cc1ccc(NC(=O)c2cc([N+](=O)[O-])ccc2Cl)cc1`: the result in [3] was Active.

As to `O=C(Nc1ccsc1)c1cc([N+](=O)[O-])ccc1Cl`, the IC50 in [1] was 122 nM. Further, the result in [3] was Active.

For the compound `O=C(c1cc([N+](=O)[O-])ccc1Cl)n1cccc1`, the outcome in experiment [3] was inactive.

Consider `O=C(NC1CCCCC1)c1cc([N+](=O)[O-])ccc1Cl`, for which the result in experiment [3] was Active.

Regarding `O=C(Nc1ccc([N+](=O)[O-])cc1)c1cc([N+](=O)[O-])ccc1Cl`, the outcome in [3] was Active.

As for `C=CCNC(=O)c1cc([N+](=O)[O-])ccc1Cl`, in [3], the result was Active.

With `CC(C)CCC[C@@H](C)[C@H]1CC[C@H]2[C@@H]3CC=C4C[C@@H](O)CC[C@]4(C)[C@H]3CC[C@]12C`, the result in [5], in experiment [6], in experiment [7] and in experiment [8] was inactive.

For the compound `O=C(Nc1ccccc1)c1cc(Cl)ccc1[N+](=O)[O-]`, in experiment [3], the outcome was inactive.

For the compound `Cc1cccc(NC(=O)c2cc([N+](=O)[O-])ccc2Cl)c1`, the result in [3] was Active.

With `COc1ccc(NC(=O)c2cc([N+](=O)[O-])ccc2Cl)cc1`, the result in [3] was Active.

For the compound `C[C@H]1O[C@@H](O[C@H]2[C@@H](O)C[C@H](O[C@H]3[C@@H](O)C[C@H](O[C@H]4CC[C@@]5(C)[C@H](CC[C@@H]6[C@@H]5C[C@@H](O)[C@]5(C)[C@@H](C7=CC(=O)OC7)CC[C@]65O)C4)O[C@@H]3C)O[C@@H]2C)C[C@H](O)[C@@H]1O`, the thermal shift (ΔTm) in experiment [9] was -0.2 °C.

As to `CC(C)NC(=O)c1cc([N+](=O)[O-])ccc1Cl`, the result in [3] was Active.

As a reminder, the IC50 is the concentration needed to halve the response being measured. For orientation: ΔTm means the shift of the melting midpoint relative to a reference.
